Experimental data as given in ChEMBL document CHEMBL5252539, “In vitro biological evaluation of new antimycobacterial salicylanilide-tuftsin conjugates” (Eur J Med Chem, 2017).
Converted amounts (≈) assume the structure as drawn. The source made the active and inactive calls. The calls are words filed in the database; no cut-off is given here. *1 amine or outer side, *2 acyl side, *3 side chain or, on linkers, in order; H or OH if unused. Where a SMILES comes first, the peptide text is derived from it. [ ]: non-standard residue; d: D form. The star is where a group is joined. X2 = C/C(=N\OCC(=O)*)c1ccc(NC(=O)c2cc(Br)ccc2O)cc1; X1 = C/C(=N\OCC(=O)[*:2])c1ccc(N[*:1])cc1; Benzoyl(5-Br-2-OH) = O=C(c1cc(Br)ccc1O)*; Palmitoyl = CCCCCCCCCCCCCCCC(=O)*; X3 = O=C(c1cc(Cl)ccc1O)*; Butyryl = CCCC(=O)*

Assays:
[1] = tested on: Mycobacteroides abscessus; assay: Antimycobacterial activity against Mycobacterium abscessus ATCC 19977 assessed as reduction in colony forming unit after 7 days by serial dilution method; assay type: functional, organism-based; details: time 7.0 day
Outline: (§1)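 MIC determined in Sula semisynthetic medium, pH 6.5, 1 week incubation. Growth inhibition confirmed by plating on Löwenstein-Jensen solid medium and counting CFU. Bacteria inoculated without drug served as growth control.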

[2] = tested on: Mycobacterium tuberculosis; assay: Antimycobacterial activity against Mycobacterium tuberculosis H37Rv ATCC 27294 assessed as reduction in colony forming unit after 28 days by serial dilution method; assay type: functional, organism-based; details: time 28.0 day
Outline: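 After the 4-week MIC incubation in Sula semisynthetic medium (pH 6.5), growth inhibition confirmed by plating on Löwenstein-Jensen solid medium and counting colony forming units.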

[3] = tested on: Mycobacterium tuberculosis; assay: […] antimycobacterial activity against Mycobacterium tuberculosis H37Rv ATCC 27294 infected in human MONO-MAC-6 cells assessed as reduction in colony forming unit at 250 uM for 6 days by colony counting based analysis; assay type: functional, organism-based; details: time 6.0 day
Outline: (§2)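 MonoMac6 monolayers infected with H37Rv, then treated with compound at 125 or 250 µM for 3 days. Treatment repeated with fresh compound solution for another 3 days. Intracellular bacteria quantified as CFU against untreated infected cells.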

HepG2 = assay: Cytostatic activity against human HepG2 cells assessed as reduction in cell viability incubated for 24 hrs by MTT assay; assay type: functional, cell-based; details: HepG2, 24 h
Outline: (§3)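 MTT viability assay after 24 h exposure of MonoMac6 human monocytic cells or HepG2 human hepatocellular carcinoma cells. Top concentration 200 μM. IC50 taken from dose-response curves as the concentration reducing viability to 50% of maximal.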

[4] = Retention time of the compound by RP-HPLC analysis; assay type: physicochemical
Outline: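 Analytical RP-HPLC on a C18 column (5 μm, 100 Å, 4.6 × 150 mm). Eluent A 0.1% TFA in water, eluent B 0.1% TFA in acetonitrile-water 80:20. Gradient 0% B for 5 min, to 60% B at 15 min, to 100% B at 25 min. Flow 1 mL/min, detection at 220 nm.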

[5] = Stability in rat liver lysosomal homogenate assessed as drug degradation at 50 uM and measured upto 24 hrs by HPLC-MS analysis; assay type: ADME, subcellular, Lysosome; details: tissue homogenate
Outline: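 Conjugates incubated in rat liver lysosomal homogenate. Reaction mixtures sampled at 5 min, 1 h, 2 h, 4 h, 8 h and 24 h and analysed by HPLC-MS (chromatograms and mass spectra) to identify intact conjugate, fragments and cleavage sites.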

[6] = tested on: Mycobacteroides abscessus; assay: Antimycobacterial activity against Mycobacterium abscessus ATCC 19977 assessed as reduction in bacterial growth after 7 days by serial dilution method; assay type: functional; details: ATCC 19977, 168 h, time 7 day; outline: as §1
[7] = tested on: Mycobacterium tuberculosis; assay: […] antimycobacterial activity against Mycobacterium tuberculosis H37Rv ATCC 27294 infected in human MONO-MAC-6 cells assessed as reduction in colony forming unit at 125 uM for 6 days by colony counting based analysis; assay type: functional, organism-based; details: time 6.0 day; outline: as §2
[8] = tested on: Mycobacterium tuberculosis; assay: Antimycobacterial activity against Mycobacterium tuberculosis H37Rv ATCC 27294 assessed as reduction in bacterial growth after 28 days by serial dilution method; assay type: functional; details: H37Rv ATCC 27294, 672 h, time 28 day
Outline: (§4)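 Broth MIC in Sula semisynthetic medium, pH 6.5; 4-week incubation, with 21-day values […] where indicated. Drug-free inoculated bacteria served as growth control. MIC also expressed as drug content (µg/mL) = MIC (µM) × average SAL molar mass × number of SAL per conjugate / 1000.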

MONO-MAC-6 = assay: Cytostatic activity against human MONO-MAC-6 cells assessed as reduction in cell viability incubated for 24 hrs by MTT assay; assay type: functional, cell-based; details: MONO-MAC-6, 24 h; outline: as §3
[9] = Selectivity index, ratio of IC50 for cytostatic activity against human MONO-MAC-6 cells to MIC for antimycobacterial activity against Mycobacterium tuberculosis H37Rv ATCC 27294; assay type: toxicity, cell-based; details: read-out: Selectivity Index
Outline: (§5)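 MTT assay on MonoMac6 or HepG2 cells after 24 h exposure, top concentration 200 µM. SI = IC50 (µM)/MIC (µM) against H37Rv from the 4-week Sula medium assay.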

[10] = Selectivity index, ratio of IC50 for cytostatic activity against human HepG2 cells to MIC for antimycobacterial activity against Mycobacterium tuberculosis H37Rv ATCC 27294; assay type: toxicity, cell-based; details: read-out: Selectivity Index; outline: as §5
[11] = tested on: Mycobacterium tuberculosis; assay: Antimycobacterial activity against Mycobacterium tuberculosis H37Rv ATCC 27294 assessed as reduction in bacterial growth after 21 days by serial dilution method; assay type: functional; details: H37Rv ATCC 27294, 504 h, time 21 day; outline: as §4

Structure (SMILES) | Activity [1] | Activity [2] | Activity [3] | IC50 (HepG2) [µM] | Retention_time [4] [min] | Stability [5] | MIC [6] [µM] | Activity [7] | MIC [8] [µM] | IC50 (MONO-MAC-6) [µM] | selectivity ratio [9] | selectivity ratio [10] | MIC [11] [µM]
C/C(=N\OCC(=O)NCCCC[C@H](NC(=O)[C@@H]1CCCN1C(=O)[C@H](CCCCN)NC(=O)[C@@H](NC(=O)CO/N=C(\C)c1ccc(NC(=O)c2cc(Br)ccc2O)cc1)[C@@H](C)O)C(=O)NCC(=O)N[C@H](C(=O)N[C@@H](CCCCN)C(=O)N1CCC[C@H]1C(=O)N[C@@H](CCCCN)C(=O)NCC(=O)N[C@H](C(=O)N[C@@H](CCCCN)C(=O)N1CCC[C@H]1C(=O)N[C@@H](CCCCN)C(=O)NCC(=O)N[C@H](C(=O)N[C@@H](CCCCN)C(=O)N1CCC[C@H]1C(=O)N[C@@H](CCCCN)C(=O)NCC(N)=O)[C@@H](C)O)[C@@H](C)O)[C@@H](C)O)c1ccc(NC(=O)c2cc(Br)ccc2O)cc1 ({Benzoyl(5-Br-2-OH)}-[X1]TKPK(X2)GTKPKGTKPKGTKPKG-NH2) | Active | Active | Active | 79.7 | 16.3 | Unstable | 70.4 (≈ 200 µg/mL) | inactive | 42.2 (≈ 120 µg/mL) | 39.1 | 0.9 | 1.9 | 
C/C(=N\OCC(=O)N[C@H](C(=O)O)[C@@H](C)O)c1ccc(NC(=O)c2cc(Br)ccc2O)cc1 | Active | Active | Active | > 200 |  |  |  | Active |  | > 200 | > 0.5 | > 0.5 | 394 (≈ 200 µg/mL)
C/C(=N\OCC(=O)N[C@H](C(=O)N[C@@H](CCCCN)C(=O)N1CCC[C@H]1C(=O)N[C@@H](CCCCN)C(=O)NCC(=O)O)[C@@H](C)O)c1ccc(NC(=O)c2cc(Br)ccc2O)cc1 ({Benzoyl(5-Br-2-OH)}-[X1]TKPKG-OH) | Active | Active | Active | 191 |  | Unstable | 218 (≈ 200 µg/mL) | Active | 65.3 (≈ 60 µg/mL) | > 200 | > 3.1 | 2.9 | 
C/C(=N\OCC(=O)N[C@H](C(=O)N[C@@H](CCCCN)C(=O)N1CCC[C@H]1C(=O)N[C@@H](CCCNC(=N)N)C(=O)O)[C@@H](C)O)c1ccc(NC(=O)c2cc(Br)ccc2O)cc1 ({Benzoyl(5-Br-2-OH)}-[X1]TKPR-OH) | Active | Active | Active | > 200 |  | Unstable | 225 (≈ 200 µg/mL) | Active | 45 (≈ 40 µg/mL) | > 200 | > 4.4 | > 4.4 | 
C/C(=N\OCC(=O)N[C@H](C(=O)N[C@@H](CCCCN)C(=O)N1CCC[C@H]1C(=O)N[C@@H](CCCCN)C(=O)NCC(=O)N[C@H](C(=O)N[C@@H](CCCCN)C(=O)N1CCC[C@H]1C(=O)N[C@@H](CCCCN)C(=O)NCC(N)=O)[C@@H](C)O)[C@@H](C)O)c1ccc(NC(=O)c2cc(Br)ccc2O)cc1 ({Benzoyl(5-Br-2-OH)}-[X1]TKPKGTKPKG-NH2) | Active | Active | Active | > 200 | 14.9 | Unstable | 56 (≈ 80.1 µg/mL) | Active | 175 (≈ 250 µg/mL) | > 200 | > 1.1 | > 1.1 | 
C/C(=N\OCC(=O)NCC(=O)N[C@@H](Cc1ccccc1)C(=O)N[C@@H](CC(C)C)C(=O)NCC(=O)N[C@H](C(=O)N[C@@H](CCCCN)C(=O)N1CCC[C@H]1C(=O)N[C@@H](CCCCN)C(=O)NCC(N)=O)[C@@H](C)O)c1ccc(NC(=O)c2cc(Br)ccc2O)cc1 ({Benzoyl(5-Br-2-OH)}-[X1]GFLGTKPKG-NH2) | Active | Active | Active | 163 |  | Unstable | 155 (≈ 200 µg/mL) | Active | 31 (≈ 40.1 µg/mL) | > 200 | > 6.5 | 5.3 | 
C/C(=N\OCC(=O)N[C@H](C(=O)N[C@@H](CCCCN)C(=O)N1CCC[C@H]1C(=O)N1CCC[C@H]1C(=O)N[C@@H](CCCNC(=N)N)C(=O)O)[C@@H](C)O)c1ccc(NC(=O)c2cc(Br)ccc2O)cc1 |  |  |  | > 200 |  | Unstable |  |  |  | > 200 | > 9.9 | > 9.9 | 
C/C(=N\OCC(=O)NCC(=O)O)c1ccc(NC(=O)c2cc(Br)ccc2O)cc1 | Active | Active | Active | > 200 |  |  |  | Active |  | > 200 | > 0.9 | > 0.9 | 215 (≈ 100 µg/mL)
CCCC(=O)NCCCC[C@H](NC(=O)[C@@H]1CCCN1C(=O)[C@H](CCCCN)NC(=O)[C@@H](NC(=O)CO/N=C(\C)c1ccc(NC(=O)c2cc(Br)ccc2O)cc1)[C@@H](C)O)C(=O)NCC(=O)N[C@H](C(=O)N[C@@H](CCCCN)C(=O)N1CCC[C@H]1C(=O)N[C@@H](CCCCN)C(=O)NCC(=O)N[C@H](C(=O)N[C@@H](CCCCN)C(=O)N1CCC[C@H]1C(=O)N[C@@H](CCCCN)C(=O)NCC(=O)N[C@H](C(=O)N[C@@H](CCCCN)C(=O)N1CCC[C@H]1C(=O)N[C@@H](CCCCN)C(=O)NCC(N)=O)[C@@H](C)O)[C@@H](C)O)[C@@H](C)O ({Benzoyl(5-Br-2-OH)}-[X1]TKPK(Butyryl)GTKPKGTKPKGTKPKG-NH2) | Active | Active | Active | 81.6 | 14.7 |  | 79.3 (≈ 200 µg/mL) | Active | 63.4 (≈ 160 µg/mL) | > 200 | > 3.2 | 1.3 | 
CCCCCCCCCCCCCCCC(=O)NCCCC[C@H](NC(=O)[C@@H]1CCCN1C(=O)[C@H](CCCCN)NC(=O)[C@@H](NC(=O)CO/N=C(\C)c1ccc(NC(=O)c2cc(Cl)ccc2O)cc1)[C@@H](C)O)C(=O)NCC(=O)N[C@H](C(=O)N[C@@H](CCCCN)C(=O)N1CCC[C@H]1C(=O)N[C@@H](CCCCN)C(=O)NCC(=O)N[C@H](C(=O)N[C@@H](CCCCN)C(=O)N1CCC[C@H]1C(=O)N[C@@H](CCCCN)C(=O)NCC(=O)N[C@H](C(=O)N[C@@H](CCCCN)C(=O)N1CCC[C@H]1C(=O)N[C@@H](CCCCN)C(=O)NCC(N)=O)[C@@H](C)O)[C@@H](C)O)[C@@H](C)O (X3-[X1]TKPK(Palmitoyl)GTKPKGTKPKGTKPKG-NH2) | Active | Active | Active | 42.9 |  |  | 75.6 (≈ 200 µg/mL) | Active | 94.5 (≈ 250 µg/mL) | 16.8 | 0.2 | 0.5 | 
